# Activity calls are given as the source filed them. The calls are words filed in the database; no cut-off is given here.
# Columns and labels:
# [1] = test system: Rattus norvegicus; experiment: Antiinflammatory activity in Albino Wistar rat assessed as inhibition of carrageenan-induced paw edema at equimolar dosage of Ibuprofen 10 mg/kg, po administered 1 hr before carrageenan challenge measured after 3 hrs by plethysmometer; assay type: functional
# Method in brief: (§1)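 Rats fasted 14 h with water only. Compounds given orally at dose equimolar to ibuprofen (10 mg/kg p.o.) 1 h before subplantar injection of 0.1 ml freshly prepared 1% carrageenan in saline into right hind paw. Control received 0.1 ml 0.9% saline orally. Change in paw volume (ml) at 3 and 5 h; % inhibition; one-way ANOVA with Dunnett's test.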
# [2] = test system: Rattus norvegicus; experiment: Antiinflammatory activity in Albino Wistar rat assessed as inhibition of carrageenan-induced paw edema at equimolar dosage of Ibuprofen 10 mg/kg, po administered 1 hr before carrageenan challenge measured after 5 hrs by plethysmometer; assay type: functional; method in brief: as §1
# [3] = test system: Rattus norvegicus; experiment: Antiinflammatory activity in Albino Wistar rat assessed as inhibition of carrageenan-induced paw edema at equimolar dosage of Ibuprofen 10 mg/kg, po administered 1 hr before carrageenan challenge by plethysmometer; assay type: functional, organism-based; set-up: dose 10 mg/kg; settings: TDE = time-dependent effect, at 10 mg/kg; method in brief: as §1
# [4] = test system: Mus musculus; experiment: Analgesic activity in mouse assessed as inhibition of acetic acid-induced writhing at equimolar dosage of Ibuprofen 10 mg/kg, po administered 30 mins before to acetic acid challenge measured for 20 mins relative to control; assay type: functional, organism-based; set-up: dose 10 mg/kg; settings: at 10 mg/kg
# Method in brief: (§2)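 Writhing induced in mice by intraperitoneal 0.6% (v/v) acetic acid (80 mg/kg). Compounds given orally at dose equimolar to ibuprofen 10 mg/kg, 30 min before stimulus; ibuprofen 10 mg/kg orally as reference. Six animals per group.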
# [5] = test system: Rattus norvegicus; experiment: Ulcerogenicity in Albino Wistar rat assessed as gastric ulceration at equimolar dosage of Ibuprofen 30 mg/kg, po relative to control; assay type: toxicity, organism-based, Stomach; set-up: dose 30 mg/kg, route oral; settings: in vivo
# Method in brief: (§3)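 Oral dosing at three times the anti-inflammatory dose: ibuprofen 30 mg/kg or equimolar test compound. Three animals per group, sacrificed afterwards. Stomach wall sections stained with haematoxylin-eosin and examined at 10x and 40x for mucosal, submucosal and epithelial damage.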
# [6] = test system: Mus musculus; experiment: Ulcerogenicity in mouse assessed as gastric ulceration at equimolar dosage of Ibuprofen 30 mg/kg, po relative to control; assay type: toxicity, organism-based, Stomach; set-up: dose 30 mg/kg, route oral; settings: in vivo
# [7] = Selectivity ratio of IC50 for human recombinant COX2 to IC50 for ram seminal vesicle COX1; assay type: tissue-based
# Method in brief: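 COX-1 and COX-2 purified chromatographically. Peroxidase read-out from TMPD oxidation during PGG2 to PGH2 reduction. Mix: 100 mM Tris-HCl pH 8.0, hematin, 3 mM EDTA, […], test compound; 1 min preincubation at 25 °C; started with arachidonic acid plus TMPD. Rate from absorbance rise at 603 nm over first 25 s. Ratio is IC50 COX-2/IC50 COX-1.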
# [8] = test system: Mus musculus; experiment: Analgesic activity in mouse assessed as inhibition of acetic acid-induced writhing at 10 mg/kg, po administered 30 mins before to acetic acid challenge measured for 20 mins relative to control; assay type: functional, organism-based; set-up: dose 10 mg/kg; method in brief: as §2
# [9] = test system: Rattus norvegicus; experiment: Antiinflammatory activity in Albino Wistar rat assessed as inhibition of carrageenan-induced paw edema at 10 mg/kg, po administered 1 hr before carrageenan challenge measured after 3 hrs by plethysmometer; assay type: functional; method in brief: as §1
# [10] = test system: Rattus norvegicus; experiment: Antiinflammatory activity in Albino Wistar rat assessed as inhibition of carrageenan-induced paw edema at 10 mg/kg, po administered 1 hr before carrageenan challenge measured after 5 hrs by plethysmometer; assay type: functional; method in brief: as §1
# [11] = test system: Rattus norvegicus; experiment: Ulcerogenicity in Albino Wistar rat assessed as gastric ulceration at 30 mg/kg, po relative to untreated control; assay type: toxicity, organism-based, Stomach; set-up: dose 30 mg/kg, route oral; settings: in vivo; method in brief: as §3
# [12] = test system: Mus musculus; experiment: Ulcerogenicity in mouse assessed as gastric ulceration at 30 mg/kg, po relative to untreated control; assay type: toxicity, organism-based, Stomach; set-up: dose 30 mg/kg, route oral; settings: in vivo
SMILES,inhibition in vivo [1],inhibition in vivo [2],also measured
O=[N+]([O-])c1ccc(-n2cc(CSc3nc4ccccc4s3)nn2)cc1,75%,65.5%,inhibition [3]: tde; inhibition [4]: Active; Activity [5]: Non-toxic; Activity [6]: Non-toxic
Clc1cccc(-n2cc(CSc3nc4ccccc4s3)nn2)c1,35%,39.6%,
CCOc1ccc(-n2cc(CSc3nc4ccccc4s3)nn2)cc1,38.3%,34%,
O=[N+]([O-])c1cccc(-n2cc(CSc3nc4ccccc4s3)nn2)c1,11.7%,21.5%,Ratio IC50 [7]: 5.21
CC(C)Cc1ccc(C(C)C(=O)O)cc1 (stereo unspecified) [IBUPROFEN],,,inhibition [8]: Active; inhibition in vivo at 10 mg/kg [9]: 69.5%; inhibition in vivo at 10 mg/kg [10]: 71.7%; Activity [11]: Toxic; Activity [12]: Toxic
Fc1ccc(-n2cc(CSc3nc4ccccc4s3)nn2)cc1,77.8%,81.1%,Ratio IC50 [7]: 0.441; inhibition [3]: tde; inhibition [4]: Active; Activity [5]: Non-toxic; Activity [6]: Non-toxic
O[C@@H]1[C@H](O)[C@@H](O)OC(Cn2cc(CSc3nc4ccccc4s3)nn2)[C@@H]1O (stereo partly specified),63.3%,60.4%,
OCC(O)Cn1cc(CSc2nc3ccccc3s2)nn1 (stereo unspecified),56.7%,52.8%,
Clc1ccccc1-n1cc(CSc2nc3ccccc3s2)nn1,83.3%,78.1%,inhibition [3]: tde; inhibition [4]: Active; Activity [5]: Non-toxic; Activity [6]: Non-toxic
c1cncc(-n2cc(CSc3nc4ccccc4s3)nn2)c1,64%,56%,
Brc1ccc(-n2cc(CSc3nc4ccccc4s3)nn2)cc1,75%,59.2%,inhibition [3]: tde; inhibition [4]: Active; Activity [5]: Non-toxic; Activity [6]: Non-toxic
CC1(C)OCC(Cn2cc(CSc3nc4ccccc4s3)nn2)O1 (stereo unspecified),53.3%,49%,
c1ccc(-n2cc(CSc3nc4ccccc4s3)nn2)cc1,46.7%,32.1%,
Cc1ccccc1-n1cc(CSc2nc3ccccc3s2)nn1,47.3%,43.4%,
CC1(C)O[C@H]2OC(Cn3cc(CSc4nc5ccccc5s4)nn3)[C@@H]3OC(C)(C)O[C@@H]3[C@@H]2O1 (stereo partly specified),59.7%,56.6%,Ratio IC50 [7]: 1.53
Clc1ccc(-n2cc(CSc3nc4ccccc4s3)nn2)cc1,50%,43.4%,Ratio IC50 [7]: 14.9
Cc1ccc(-c2cc(C(F)(F)F)nn2-c2ccc(S(N)(=O)=O)cc2)cc1,,,Ratio IC50 [7]: 0.0028
